Screening data from PubChem.
The entries come from a sample that favours hits as a whole.
A1 apoptosis 2 = blocks A1, raising caspase activity | MEF A1-2A-BIM cells, caspase-Glo luminescence, 3 h; percent of clofoctol response, DMSO zero | caspase activation, % (no concentration beside the values) | 24,000 tested, under 10 active | AID 2465; in the data active means caspase activation above about 5.9%; inconclusive means no clear call, values can overlap the other calls; inactive means below about 2.2%
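System: mouse embryonic fibroblasts co-expressing A1 and BIM (A1-2A-BIM), primed for A1 dependence; amount: 2500 cells/well; doses: 50 nL pinned compound; schedule: cells settled overnight, compound exposure 3 h at 37 °C, 5% CO2; detection: Caspase-Glo 3/7 luminescence, 1 h at room temperature; read-out: Caspase-3/7 activation, seen as rise in luminescence signal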
INS-1E ATP HTS = rescue of cytokine-induced death in INS-1E beta cells; INS-1E cytokine-induced death, ATP luminescence, 48 h; normalised: neutral wells 0, positive control 100; hit rate 0.1% among 20,000; protection from cytokine-induced ATP loss, % at 10 µM;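 active means mean replicate protection from cytokine-induced ATP loss at least 50% and at least 75% of replicates each reaching 50%; inconclusive means meets only one of the two criteria, mean or replicate share; inactive means fails both the mean and replicate share criteria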
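Test system: INS-1E rat cells | Quantity: 8000 cells per well | Medium: Phenol-red-free RPMI with 5% fetal bovine serum | Reagent: Cytokine cocktail of IFN-γ, TNF-α and IL-1β | Doses: One compound concentration, pin transfer | Timing: 48 h co-treatment, 10 min post-lysis read | Technique: Luminescent ATP assay (CellTiter-Glo)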
T cruzi HTS = intracellular Trypanosoma cruzi inhibition | intracellular Trypanosoma cruzi in host cells, plate reader | hit rate 4.9% among 22,000 | activity score (inhibition), % at 5.01 µM; in the data active means activity score above about 55%; inconclusive means no clear call, values can overlap the other calls;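 further: parasites and compound incubated about four days before reading; 0% = median of neutral control wells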
* = called active by the depositor.

`C[C@H]1CN([C@@H](C)CO)C(=O)c2cccc(NC(=O)c3ccncc3)c2O[C@@H]1CN(C)Cc1ccc(C(F)(F)F)cc1` gave A1 apoptosis 2 -0.1, INS-1E ATP HTS 16.6 and T cruzi HTS 78.0*.
COc1ccc(S(=O)(=O)Nc2ccc3c(c2)C(=O)N([C@H](C)CO)C[C@H](C)[C@H](CN(C)C(=O)Nc2ccc(C(F)(F)F)cc2)OCCCC[C@@H](C)O3)cc1 was read as A1 apoptosis 2 -1.1, INS-1E ATP HTS -19.0 and T cruzi HTS 64.7*.
For C[C@H]1CN([C@@H](C)CO)C(=O)c2cc(NC(=O)CCN3CCOCC3)ccc2O[C@@H]1CN(C)C(=O)Nc1ccccc1 the results were A1 apoptosis 2 0.6, INS-1E ATP HTS -5.5 and T cruzi HTS -16.2.
`C[C@@H]1CN([C@@H](C)CO)C(=O)Cc2cc(NC(=O)Nc3ccc4c(c3)OCO4)ccc2O[C@@H]1CN(C)Cc1ccc(Oc2ccccc2)cc1` gave INS-1E ATP HTS -21.7 and T cruzi HTS 65.4*.
`C[C@H]1CN([C@@H](C)CO)C(=O)c2cccc(NC(=O)Nc3ccc(C(F)(F)F)cc3)c2O[C@@H]1CN(C)C(=O)Nc1ccc(F)cc1` gave A1 apoptosis 2 0.2, INS-1E ATP HTS 8.2 and T cruzi HTS 3.0.
For C[C@@H]1CN([C@H](C)CO)C(=O)Cc2cc(NC(=O)Nc3ccc(C(F)(F)F)cc3)ccc2O[C@H]1CN(C)CC1CCCCC1 the results were INS-1E ATP HTS -18.2 and T cruzi HTS 82.8*.
`CC(C)NC(=O)Nc1ccc2c(c1)C(=O)N([C@H](C)CO)C[C@@H](C)[C@H](CN(C)Cc1ccc(C(F)(F)F)cc1)OCCCC[C@H](C)O2` gave A1 apoptosis 2 1.8.
C=CCOc1ccccc1/C=N/NC(=O)CCCCCCC(=O)Nc1ccccc1O was read as A1 apoptosis 2 0.9, INS-1E ATP HTS 7.8 and T cruzi HTS 3.2.
`C[C@@H]1CN([C@@H](C)CO)C(=O)c2cccc(NC(=O)c3ccncc3)c2O[C@@H]1CN(C)Cc1ccc(-c2ccccc2)cc1` gave INS-1E ATP HTS -21.6 and T cruzi HTS 58.5*.
`[N-]=[N+]=Nc1ccc(C[C@H]2C(=O)O[C@@H](Cc3ccccc3)[C@H]3[C@@H]4C=CCCC=C4CN32)cc1` gave A1 apoptosis 2 0.2.
COc1ccc(NC(=O)Nc2ccc3c(c2)CC(=O)N([C@H](C)CO)C[C@@H](C)[C@H](CN(C)Cc2ccncc2)O3)cc1 was read as INS-1E ATP HTS 9.4 and T cruzi HTS -36.6.
For Cc1noc(C)c1S(=O)(=O)Nc1ccc2c(c1)C(=O)N([C@@H](C)CO)C[C@@H](C)[C@@H](CN(C)S(=O)(=O)c1cccs1)O2 the results were INS-1E ATP HTS 6.3 and T cruzi HTS 8.9.
`Cc1noc(C)c1NC(=O)Nc1ccc2c(c1)CC(=O)N([C@H](C)CO)C[C@@H](C)[C@@H](CN(C)Cc1ccc(C(=O)Nc3ccccc3N)cc1)O2` gave A1 apoptosis 2 -0.4, INS-1E ATP HTS -13.9 and T cruzi HTS -4.7.
Screening Cc1ccc(S(=O)(=O)N(C)C[C@@H]2Oc3c(NC(=O)CCCCCC(=O)Nc4ccccc4N)cccc3C(=O)N([C@H](C)CO)C[C@@H]2C)cc1 returned A1 apoptosis 2 -0.5, INS-1E ATP HTS -3.1 and T cruzi HTS 72.7*.
C[C@H](CO)N1C[C@H](C)[C@H](CN(C)Cc2ccc(Cl)c(Cl)c2)Oc2ccc(NC(=O)Cc3cn(C)c4ccccc34)cc2C1=O was read as A1 apoptosis 2 0.5, INS-1E ATP HTS -21.4 and T cruzi HTS 56.4*.
For C[C@@H]1CN([C@@H](C)CO)C(=O)c2cccc(NC(=O)C3CC3)c2O[C@@H]1CN(C)C(=O)Nc1ccc(F)cc1 the results were INS-1E ATP HTS 7.3 and T cruzi HTS 1.0.
For CC(C)NC(=O)N(C)C[C@@H]1Oc2ccc(NS(=O)(=O)c3ccc(F)cc3)cc2CC(=O)N([C@H](C)CO)C[C@@H]1C the results were INS-1E ATP HTS 10.3 and T cruzi HTS -24.2.
For C[C@H]1CN([C@@H](C)CO)C(=O)c2cc(NC(=O)Nc3cccc4ccccc34)ccc2O[C@@H]1CN(C)Cc1ccc2c(c1)OCO2 the results were A1 apoptosis 2 0.6, INS-1E ATP HTS -20.0 and T cruzi HTS 2.8.
`CC(C)NC(=O)Nc1cccc2c1O[C@H](CN(C)Cc1ccc(Oc3ccccc3)cc1)[C@H](C)CN([C@@H](C)CO)C2=O` gave A1 apoptosis 2 -0.1, INS-1E ATP HTS -22.3 and T cruzi HTS -0.6.
Cc1ccc(S(=O)(=O)Nc2ccc3c(c2)C(=O)N([C@H](C)CO)C[C@@H](C)[C@H](CN(C)Cc2ccc(C(=O)O)cc2)O3)cc1 was read as INS-1E ATP HTS 4.7 and T cruzi HTS -25.3.
Screening C[C@H]1CN([C@@H](C)CO)C(=O)Cc2cc(NC(=O)Nc3ccc(F)cc3)ccc2O[C@H]1CN(C)Cc1ccc(C(=O)Nc2ccccc2N)cc1 returned A1 apoptosis 2 -1.0, INS-1E ATP HTS -5.9 and T cruzi HTS 56.5*.
For C[C@@H]1CN([C@@H](C)CO)C(=O)c2cc(NC(=O)CCC(F)(F)F)ccc2O[C@@H](C)CCCCO[C@@H]1CN(C)S(=O)(=O)c1ccc(Cl)cc1 the results were A1 apoptosis 2 0.1.
COc1ccc(CN(C)C[C@H]2Oc3ccc(NC(=O)Cc4cn(C)c5ccccc45)cc3CC(=O)N([C@@H](C)CO)C[C@@H]2C)cc1 was read as A1 apoptosis 2 -0.4, INS-1E ATP HTS -2.3 and T cruzi HTS 61.3*.
C[C@@H]1CN([C@H](C)CO)C(=O)Cc2cc(NC(=O)C3CCCCC3)ccc2O[C@H]1CN(C)S(=O)(=O)c1ccc(F)cc1 was read as A1 apoptosis 2 -0.3, INS-1E ATP HTS 3.0 and T cruzi HTS 1.3.
`C[C@@H]1CN([C@H](C)CO)C(=O)c2cc(NS(=O)(=O)c3ccc(F)cc3)ccc2O[C@@H](C)CCCCO[C@H]1CN(C)Cc1ccc(C(F)(F)F)cc1` gave A1 apoptosis 2 2.4.
C[C@H](CO)N1C[C@H](C)[C@@H](CN(C)C(=O)NC2CCCCC2)Oc2ccc(NC(=O)Cc3ccccc3)cc2C1=O was read as A1 apoptosis 2 0.1, INS-1E ATP HTS 2.4 and T cruzi HTS 7.0.
Screening C[C@H](CO)N1C[C@H](C)[C@H](CN(C)Cc2ccc(-c3ccccc3)cc2)Oc2ccc(NC(=O)Nc3ccc4c(c3)OCO4)cc2C1=O returned A1 apoptosis 2 -1.5 and T cruzi HTS -6.5.
For C[C@@H]1CN([C@H](C)CO)C(=O)Cc2cc(NS(=O)(=O)c3ccc(F)cc3)ccc2O[C@@H]1CN(C)S(=O)(=O)c1ccc(Cl)cc1 the results were INS-1E ATP HTS 0.2 and T cruzi HTS 57.7*.
C[C@@H]1CN([C@@H](C)CO)C(=O)c2cc(NS(=O)(=O)c3ccccc3)ccc2O[C@H]1CN(C)Cc1ccc(C(F)(F)F)cc1 was read as INS-1E ATP HTS -18.0 and T cruzi HTS 44.1.
Screening C[C@H](CO)N1C[C@H](C)[C@H](CN(C)S(=O)(=O)c2cccc(F)c2)Oc2ncc(-c3ccccc3)cc2C1=O returned A1 apoptosis 2 1.5 and T cruzi HTS 19.4.
